Experimental data from ChEMBL document CHEMBL4715736, “Identification of anticancer agents based on the thieno[2,3-b]pyridine and 1H-pyrazole molecular scaffolds” (2016).

How the values were obtained:
Assay type in all cases: functional
NCI-H322M = assay: Growth inhibition of human NCI-H322M cells assessed as cell growth at 1 uM incubated for 48 hrs by sulforhodamine B assay relative to control; settings: read-out: Activity
SNB-19 = assay: Growth inhibition of human SNB-19 cells assessed as cell growth at 0.1 uM incubated for 48 hrs by sulforhodamine B assay relative to control; settings: read-out: Activity
SK-MEL-2 = assay: Growth inhibition of human SK-MEL-2 cells assessed as cell growth at 0.01 uM incubated for 48 hrs by sulforhodamine B assay relative to control; settings: read-out: Activity
LOX IMVI [1] = assay: Growth inhibition of human LOX IMVI cells assessed as cell growth at 1 uM incubated for 48 hrs by sulforhodamine B assay relative to control; settings: read-out: Activity
SNB-75 [2] = assay: Growth inhibition of human SNB-75 cells assessed as cell growth at 0.01 uM incubated for 48 hrs by sulforhodamine B assay relative to control; settings: read-out: Activity
Malme-3M [3] = assay: Growth inhibition of human Malme-3M cells assessed as cell growth at 100 uM incubated for 48 hrs by sulforhodamine B assay relative to control; settings: read-out: Activity
NCI-H522 = assay: Growth inhibition of human NCI-H522 cells assessed as cell growth at 0.01 uM incubated for 48 hrs by sulforhodamine B assay relative to control; settings: read-out: Activity
NCI/ADR-RES [4] = assay: Growth inhibition of human NCI/ADR-RES cells assessed as cell growth at 0.1 uM incubated for 48 hrs by sulforhodamine B assay relative to control; settings: read-out: Activity
Malme-3M [5] = assay: Growth inhibition of human Malme-3M cells assessed as cell growth at 0.01 uM incubated for 48 hrs by sulforhodamine B assay relative to control; settings: read-out: Activity
MOLT-4 = assay: Growth inhibition of human MOLT-4 cells assessed as cell growth at 0.01 uM incubated for 48 hrs by sulforhodamine B assay relative to control; settings: read-out: Activity
SW-620 = assay: Growth inhibition of human SW-620 cells incubated for 48 hrs by sulforhodamine B assay
Method in brief: (§1)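 NCI DTP 60-line human tumour panel. Dose-response curves were run only for ligands active in the initial 10 µM screen. GI50 (concentration giving 50% of maximal inhibition of proliferation) and TGI (concentration giving total growth inhibition) were derived from these curves.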

SF-539 = assay: Growth inhibition of human SF-539 cells assessed as cell growth at 100 uM incubated for 48 hrs by sulforhodamine B assay relative to control; settings: read-out: Activity
UACC-257 [6] = assay: Growth inhibition of human UACC-257 cells assessed as cell growth at 100 uM incubated for 48 hrs by sulforhodamine B assay relative to control; settings: read-out: Activity
MDA-MB-468 = assay: Growth inhibition of human MDA-MB-468 cells assessed as cell growth at 0.1 uM incubated for 48 hrs by sulforhodamine B assay relative to control; settings: read-out: Activity
SK-MEL-5 = assay: Growth inhibition of human SK-MEL-5 cells assessed as cell growth at 0.01 uM incubated for 48 hrs by sulforhodamine B assay relative to control; settings: read-out: Activity
IGROV-1 = assay: Growth inhibition of human IGROV-1 cells assessed as cell growth at 0.01 uM incubated for 48 hrs by sulforhodamine B assay relative to control; settings: read-out: Activity
SNB-75 [7] = assay: Growth inhibition of human SNB-75 cells incubated for 48 hrs by sulforhodamine B assay; method in brief: as §1
786-0 = assay: Growth inhibition of human 786-0 cells assessed as cell growth at 1 uM incubated for 48 hrs by sulforhodamine B assay relative to control; settings: read-out: Activity
Method in brief: (§2)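 NCI Developmental Therapeutics Program NCI60 panel. Compounds that were active in the 10 µM one-dose screen went on to dose–response testing. Growth at each concentration is expressed relative to untreated control (100%). GI50 (concentration giving 50% of maximal inhibition of proliferation) and TGI (concentration giving total growth inhibition) were derived from the curves.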

OVCAR-3 [8] = assay: Growth inhibition of human OVCAR-3 cells assessed as cell growth at 100 uM incubated for 48 hrs by sulforhodamine B assay relative to control; settings: read-out: Activity
HOP-92 [9] = assay: Growth inhibition of human HOP-92 cells assessed as cell growth at 1 uM incubated for 48 hrs by sulforhodamine B assay relative to control; settings: read-out: Activity
LOX IMVI [10] = assay: Growth inhibition of human LOX IMVI cells incubated for 48 hrs by sulforhodamine B assay
Method in brief: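 NCI60 panel at the NCI Developmental Therapeutics Program. Only compounds active in the 10 µM screen went to dose-response testing. GI50, the concentration giving 50% of maximal inhibition of proliferation, and TGI, the concentration giving total growth inhibition, were derived from the dose-response curves.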

RPMI-8226 = assay: Growth inhibition of human RPMI-8226 cells incubated for 48 hrs by sulforhodamine B assay; method in brief: as §1
HOP-92 [11] = assay: Growth inhibition of human HOP-92 cells assessed as cell growth at 100 uM incubated for 48 hrs by sulforhodamine B assay relative to control; settings: read-out: Activity
COLO 205 [12] = assay: Growth inhibition of human COLO 205 cells assessed as cell growth at 100 uM incubated for 48 hrs by sulforhodamine B assay relative to control; settings: read-out: Activity; method in brief: as §2
BT-549 = assay: Growth inhibition of human BT-549 cells assessed as cell growth at 0.01 uM incubated for 48 hrs by sulforhodamine B assay relative to control; settings: read-out: Activity
COLO 205 [13] = assay: Growth inhibition of human COLO 205 cells assessed as cell growth at 0.1 uM incubated for 48 hrs by sulforhodamine B assay relative to control; settings: read-out: Activity; method in brief: as §2
T47D = assay: Growth inhibition of human T47D cells assessed as cell growth at 100 uM incubated for 48 hrs by sulforhodamine B assay relative to control; settings: read-out: Activity
HOP-92 [14] = assay: Growth inhibition of human HOP-92 cells assessed as cell growth at 0.01 uM incubated for 48 hrs by sulforhodamine B assay relative to control; settings: read-out: Activity
OVCAR-3 [15] = assay: Growth inhibition of human OVCAR-3 cells incubated for 48 hrs by sulforhodamine B assay; settings: for CC50: read-out: LC50 (the source's name); method in brief: as §1
UACC-257 [16] = assay: Growth inhibition of human UACC-257 cells assessed as cell growth at 0.01 uM incubated for 48 hrs by sulforhodamine B assay relative to control; settings: read-out: Activity
NCI-H226 = assay: Growth inhibition of human NCI-H226 cells assessed as cell growth at 0.01 uM incubated for 48 hrs by sulforhodamine B assay relative to control; settings: read-out: Activity
NCI/ADR-RES [17] = assay: Growth inhibition of human NCI/ADR-RES cells assessed as cell growth at 100 uM incubated for 48 hrs by sulforhodamine B assay relative to control; settings: read-out: Activity
ACHN [18] = assay: Growth inhibition of human ACHN cells assessed as cell growth at 0.1 uM incubated for 48 hrs by sulforhodamine B assay relative to control; settings: read-out: Activity
ACHN [19] = assay: Growth inhibition of human ACHN cells incubated for 48 hrs by sulforhodamine B assay; method in brief: as §2
OVCAR-5 = assay: Growth inhibition of human OVCAR-5 cells assessed as cell growth at 0.1 uM incubated for 48 hrs by sulforhodamine B assay relative to control; settings: read-out: Activity

CN1CCc2nc3sc(C(N)=O)c(N)c3c(-c3cccs3)c2C1
growth at 1 µM (NCI-H322M): 99% | growth at 0.1 µM (SNB-19): 103% | growth at 0.01 µM (SK-MEL-2): 107% | growth at 1 µM (LOX IMVI [1]): 56% | growth at 0.01 µM (SNB-75 [2]): 95% | growth at 100 µM (Malme-3M [3]): -11% | growth at 0.01 µM (NCI-H522): 96% | growth at 0.1 µM (NCI/ADR-RES [4]): 96% | growth at 0.01 µM (Malme-3M [5]): 104% | growth at 0.01 µM (MOLT-4): 99% | GI50 (SW-620): 4.02 µM | LC50 (concentration killing 50% of cells) (SW-620): > 100 µM | TGI (SW-620): > 100 µM | growth at 100 µM (SF-539): -39% | growth at 100 µM (UACC-257 [6]): 3% | growth at 0.1 µM (MDA-MB-468): 82% | growth at 0.01 µM (SK-MEL-5): 96% | growth at 0.01 µM (IGROV-1): 111% | GI50 (SNB-75 [7]): 2.81 µM | LC50 (SNB-75 [7]): > 100 µM | TGI (SNB-75 [7]): 8.03 µM | growth at 1 µM (786-0): 107% | growth at 100 µM (OVCAR-3 [8]): -8% | growth at 1 µM (HOP-92 [9]): 104% | GI50 (LOX IMVI [10]): 1.27 µM | LC50 (LOX IMVI [10]): > 100 µM | TGI (LOX IMVI [10]): > 100 µM | GI50 (RPMI-8226): 4.41 µM | LC50 (RPMI-8226): > 100 µM | TGI (RPMI-8226): > 100 µM | growth at 100 µM (HOP-92 [11]): -1% | growth at 100 µM (COLO 205 [12]): -60% | growth at 0.01 µM (BT-549): 114% | growth at 0.1 µM (COLO 205 [13]): 103% | growth at 100 µM (T47D): 2% | growth at 0.01 µM (HOP-92 [14]): 127% | GI50 (OVCAR-3 [15]): 2.16 µM | TGI (OVCAR-3 [15]): 6.23 µM | CC50 (OVCAR-3 [15]): > 100 µM | growth at 0.01 µM (UACC-257 [16]): 97% | growth at 0.01 µM (NCI-H226): 93%

CCc1cccc(C)c1NC(=O)c1sc2nc3c(cc2c1N)C(=O)CCC3
growth at 1 µM (NCI-H322M): 42% | growth at 0.1 µM (SNB-19): 91% | growth at 1 µM (LOX IMVI [1]): 43% | growth at 0.01 µM (SNB-75 [2]): 73% | growth at 100 µM (Malme-3M [3]): -1% | growth at 100 µM (NCI/ADR-RES [17]): 1% | growth at 0.1 µM (NCI/ADR-RES [4]): 99% | growth at 0.01 µM (Malme-3M [5]): 96% | growth at 0.01 µM (MOLT-4): 98% | GI50 (SW-620): 0.359 µM | LC50 (concentration killing 50% of cells) (SW-620): > 100 µM | TGI (SW-620): > 100 µM | growth at 100 µM (SF-539): 2% | growth at 100 µM (UACC-257 [6]): -13% | growth at 0.1 µM (MDA-MB-468): 91% | growth at 0.01 µM (SK-MEL-5): 92% | growth at 0.01 µM (IGROV-1): 101% | GI50 (SNB-75 [7]): 0.212 µM | LC50 (SNB-75 [7]): > 100 µM | growth at 0.1 µM (ACHN [18]): 97% | growth at 1 µM (786-0): 36% | growth at 100 µM (OVCAR-3 [8]): -50% | growth at 1 µM (HOP-92 [9]): 39% | GI50 (ACHN [19]): 0.795 µM | TGI (ACHN [19]): > 100 µM | CC50 (ACHN [19]; read-out: LC50 (the source's name)): > 100 µM | GI50 (LOX IMVI [10]): 0.724 µM | LC50 (LOX IMVI [10]): > 100 µM | TGI (LOX IMVI [10]): > 100 µM | GI50 (RPMI-8226): 0.0141 µM | LC50 (RPMI-8226): > 100 µM | TGI (RPMI-8226): ≥ 100 µM | growth at 100 µM (HOP-92 [11]): -7% | growth at 100 µM (COLO 205 [12]): -31% | growth at 0.1 µM (COLO 205 [13]): 102% | growth at 0.1 µM (OVCAR-5): 88% | growth at 100 µM (T47D): -10% | growth at 0.01 µM (HOP-92 [14]): 82% | GI50 (OVCAR-3 [15]): 0.374 µM | TGI (OVCAR-3 [15]): 2.3 µM | CC50 (OVCAR-3 [15]): > 100 µM | growth at 0.01 µM (UACC-257 [16]): 93% | growth at 0.01 µM (NCI-H226): 96%
